Source: ChEMBL document CHEMBL1141606, “7-Azaindole derivatives as potential partial nicotinic agonists” (Bioorg Med Chem Lett, 2008)
Calls of active or inactive are those of the source. The calls are words filed in the database; no cut-off is given here.

What was measured:
[1] = target: T1, Neuronal acetylcholine receptor; alpha4/beta2 (Rattus norvegicus) (UniProt P09483+P12390); experiment: (§1) Displacement of [3H]cytisine from alpha-4-beta-2 nAChR in rat brain membrane; assay type: cell membranes
Summary of the method: (§2)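 Competition binding against [3H]cytisine on rat brain membranes at a contract lab, following a published nicotinic binding protocol. Affinity reported as Ki.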

[2] = target: T2, Neuronal acetylcholine receptor; alpha4/beta2 (Rattus norvegicus, UniProt P09483+P12390); experiment: as §1; assay type: cell membranes; summary of the method: as §2
T2 sequence (P09483 whole entry): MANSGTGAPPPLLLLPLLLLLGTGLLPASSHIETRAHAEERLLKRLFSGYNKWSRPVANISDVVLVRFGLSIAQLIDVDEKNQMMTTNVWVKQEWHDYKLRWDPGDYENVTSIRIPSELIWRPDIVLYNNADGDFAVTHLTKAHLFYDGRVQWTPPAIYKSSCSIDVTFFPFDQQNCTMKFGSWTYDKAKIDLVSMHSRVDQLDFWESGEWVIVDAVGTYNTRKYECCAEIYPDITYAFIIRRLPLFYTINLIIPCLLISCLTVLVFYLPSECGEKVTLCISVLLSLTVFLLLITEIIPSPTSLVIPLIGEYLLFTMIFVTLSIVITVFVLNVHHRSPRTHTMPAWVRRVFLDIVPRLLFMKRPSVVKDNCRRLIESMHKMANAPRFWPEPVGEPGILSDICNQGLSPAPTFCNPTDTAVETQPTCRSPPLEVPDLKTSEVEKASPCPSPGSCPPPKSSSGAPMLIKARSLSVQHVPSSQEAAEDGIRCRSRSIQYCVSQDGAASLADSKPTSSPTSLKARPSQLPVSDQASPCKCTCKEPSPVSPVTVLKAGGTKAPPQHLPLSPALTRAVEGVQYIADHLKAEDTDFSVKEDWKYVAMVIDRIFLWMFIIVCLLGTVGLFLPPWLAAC
T2 sequence (P12390 whole entry): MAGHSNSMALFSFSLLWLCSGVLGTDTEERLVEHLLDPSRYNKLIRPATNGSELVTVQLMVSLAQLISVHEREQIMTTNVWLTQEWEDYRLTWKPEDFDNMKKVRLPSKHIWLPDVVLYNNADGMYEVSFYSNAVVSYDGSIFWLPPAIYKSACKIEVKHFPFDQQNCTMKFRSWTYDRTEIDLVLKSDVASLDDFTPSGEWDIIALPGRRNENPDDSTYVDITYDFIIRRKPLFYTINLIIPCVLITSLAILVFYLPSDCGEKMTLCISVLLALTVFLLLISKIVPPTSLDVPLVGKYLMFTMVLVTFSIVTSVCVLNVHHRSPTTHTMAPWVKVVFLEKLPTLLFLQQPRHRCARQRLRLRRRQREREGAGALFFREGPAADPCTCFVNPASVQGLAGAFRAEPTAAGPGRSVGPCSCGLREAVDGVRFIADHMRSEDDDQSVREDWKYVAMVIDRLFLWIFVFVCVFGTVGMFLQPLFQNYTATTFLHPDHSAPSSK

[3] = target: T1, Neuronal acetylcholine receptor; alpha4/beta2 (Rattus norvegicus); experiment: Agonist activity at alpha4beta2 nAChR in rat striatal membranes assessed as effect on [3H]dopamine release; assay type: functional; conditions: Striatum, Slice, in the assay text read “striatal slices” for “striatal membranes”
Summary of the method: (§3)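 Rat striatal slices were used for [3H]dopamine release. Test compound was added with the K+ pulse for 5 min, at 10 nM (t = 50 min) and 1 µM (t = 90 min). […] In parallel runs, mecamylamine (0.1 µM) or DHβE (1 µM) sensitivity was read as percent inhibition of evoked release.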

[4] = Metabolic stability in human liver; assay type: ADME, tissue-based
Summary of the method: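 In vitro incubation with human liver homogenate; metabolic stability expressed as half-life (t1/2, min).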

[5] = Drug level in po dosed rat brain; assay type: ADME, organism-based; design: route oral
Summary of the method: (§4)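 Rats dosed orally; drug concentrations at Cmax measured in brain tissue (ng/g) and in plasma (ng/ml).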

[6] = Ratio of drug level in brain to plasma in po dosed rat; assay type: ADME, organism-based
Summary of the method: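 Rat iv/po pharmacokinetic study. Drug levels were measured in brain (ng/g) and plasma (ng/ml) after oral administration, and the brain-plasma ratio was derived from them.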

[7] = Drug level in po dosed rat plasma; assay type: ADME, organism-based; design: route oral; summary of the method: as §4
[8] = target: T1, Neuronal acetylcholine receptor; alpha4/beta2 (Rattus norvegicus); experiment: Antagonist activity at alpha-4-beta-2 nAChR in rat striatal slices assessed as blockade of nicotine-induced [3H]dopamine release at 10 uM; design: scale not given: the % may be the effect or the level left; conditions: Striatum, Slice
[9] = target: T1, Neuronal acetylcholine receptor; alpha4/beta2 (Rattus norvegicus); experiment: Agonist activity at alpha-4-beta-2 nAChR in rat striatal membranes assessed as effect on [3H]dopamine release relative to nicotine; assay type: functional; conditions: Striatum, Slice, in the assay text read “striatal slices” for “striatal membranes”; summary of the method: as §3
[10] = Oral bioavailability in rat; assay type: ADME, organism-based; conditions: in vivo
Summary of the method: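 Rat pharmacokinetic study with both intravenous and oral dosing; oral bioavailability (%) derived by comparing the two routes.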

[11] = target: T2, Neuronal acetylcholine receptor; alpha4/beta2; experiment: Displacement of [3H]L-nicotine from alpha-4-beta-2 nAChR in rat cerebral cortex; assay type: tissue-based

In the case of `Brc1ccc2cc(C[C@@H]3CCCN3)[nH]c2n1`, the Activity [1] is reported as “inactive”.
In the case of `Clc1ccc2cc(C3CCCNC3)[nH]c2n1` (single isomer, unassigned; (-)), the Activity [1] is reported as “inactive”.
In the case of `Clc1ccc2cc(C[C@@H]3CCCN3)[nH]c2n1`, the Ki [2] is reported as 3720 nM.
With `c1cnc2[nH]c(C3CCNC3)cc2c1` (configuration not stated) the Activity [3] was “Active”.
With `c1cnc2[nH]c(C3CCCNC3)cc2c1` (single isomer, unassigned; (+)) the Activity [1] was “inactive”.
With `c1cnc2[nH]c(C3CCCNC3)cc2c1` (single isomer, unassigned; (-)) the Ki [2] was 2000 nM.
`Clc1ccc2cc(C[C@H]3CCCN3)[nH]c2n1` gave a Ki [2] of 147 nM.
`c1cnc2[nH]cc(C3CCCNC3)c2c1` (configuration not stated) showed a Ki [2] of 2950 nM.
`c1cnc2[nH]c(C3CCNC3)cc2c1` (single isomer, unassigned; (-)) gave a Ki [2] of 251 nM.
With `Br.c1cnc2[nH]c(C3CCNC3)cc2c1` (configuration not stated) the Ki [2] was 10 nM and the half-life [4] was 2.23 h.
`Clc1ccc2cc(C3CCCNC3)[nH]c2n1` (single isomer, unassigned; (+)) gave a Ki [2] of 3460 nM.
In the case of `c1cnc2[nH]c(C3CCNC3)cc2c1` (racemic), the Ki [2] is reported as 16 nM.
For `Clc1ccc2c(C3CCCNC3)c[nH]c2n1` (configuration not stated), the Ki [2] was 2950 nM.
In the case of `c1cnc2[nH]c(C[C@H]3CCCN3)cc2c1`, the Cmax [5] is reported as 280 ng/g, the Kp [6] is reported as 3.7 and the Cmax [7] is reported as 120 ng/mL. For the same compound, the Activity [3] was “Active”, the Activity [8] was 70% and the Activity [9] was 62%. It also gave a bioavailability [10] of 11.3% and a half-life [4] of 4.43 h.
Work on `c1cnc2[nH]c(C[C@@H]3CCCN3)cc2c1` yielded a Ki [2] of 2750 nM.
For `CN[C@@H](C)C/C=C/c1cncc(OC)c1`, the Ki [11] was 11 nM.
In the case of `Brc1ccc2cc(C[C@H]3CCCN3)[nH]c2n1`, the Ki [2] is reported as 691 nM.
With `COc1ccc2cc(C[C@H]3CCCN3)[nH]c2n1` the Activity [1] was “inactive”.
With `Fc1ccc2cc(C[C@@H]3CCCN3)[nH]c2n1` the Ki [2] was 2000 nM.
`CN1CCC[C@@H]1Cc1cc2cccnc2[nH]1` showed a Ki [2] of 2510 nM.
In the case of `Clc1ccc2cc(C3CCCNC3)[nH]c2n1` (racemic), the Activity [1] is reported as “inactive”.
`CN1CCC[C@H]1Cc1cc2cccnc2[nH]1` showed a Ki [2] of 691 nM.
With `Fc1ccc2cc(C[C@H]3CCCN3)[nH]c2n1` the Ki [2] was 316 nM.
For `Clc1ccnc2[nH]c(C3CCCNC3)cc12` (configuration not stated), the Activity [1] was “inactive”.
